# Sampled rows, rich in hits. Any-hit rate of the full collection: about 1.2%.
# Dynein transport: inhibitors of GR-EGFP nuclear translocation, primary screen, dynein cargo transport inhibitor project, imaging, high-content, 3617.4 mouse cells; test concentration mostly 20 µM; stimulated with dexamethasone, 1 µM; stronger effect = lower value; z-score, hits read low; actives 0.47% (n = 220,000);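 active = plate z-score of nuclear minus cytoplasmic receptor signal below a set negative limit, without overly bright fluorescence or cell loss, cut at about -3.5 in these data, passing the limit was not always enough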;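 note: z-score of nuclear minus cytoplasmic ring GR-EGFP intensity difference per well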
#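 Buffer or medium – tet-free medium with charcoal-stripped serum · Signal – automated 10x imaging of fixed Hoechst-stained cells · Also added – dexamethasone agonist, 1.0 µM final, for 30 min · Incubation – induction 48 h, compound 1 h, agonist 30 min · Read-out – GR-EGFP nuclear translocation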
# Autophagy mod: autophagy modulators in MEF cells, primary screen, imaging, high-content, MEF GFP-LC3; AID 463193, 2010; calls only at 10 µM (by protocol); MEF GFP-LC3 puncta imaging; test concentration mostly 10 µM; actives 0.98% (n = 190,000);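 active = percentage of spot-positive cells more than 3 SD above its plate mean, without a fluorescence outlier flag or 80% toxicity; inconclusive = no clear call, values can overlap the other calls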;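 note: spot-positive cell cutoff set from DMSO-treated cells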
# HSV augment: enhancers of HSV replication in host cells, fold increase, host cell viability; HSV replication augmentation in cells; maximum fold increase; actives 0.005% (n = 220,000); in the data active = maximum fold increase above about 1.5; inconclusive = no clear call, values can overlap the other calls; tested in PC3 cells
# HKDC1 inh: HKDC1 hexokinase inhibitors, primary screen, biochemical, fluorescence, uHTS; Q2TB90; recombinant HKDC1, G6PDH/diaphorase resazurin coupled fluorescence; inhibition, % at 20 µM; actives 0.16% (n = 340,000);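 active = inhibition above about 35% when tested at 20 µM, limit read from the data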;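 note: plate controls were DMSO wells with enzyme for no effect and DMSO wells lacking enzyme for full effect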
#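 Test system: recombinant HKDC1 (HK5) hexokinase enzyme, produced in-house; Amount: enzyme 5 µg/mL final; Buffer or medium: Tris pH 8.0 buffer with MgCl2, Tween-20, BSA, BME; Reagent: glucose and ATP substrates; Doses: 20 µM test compound, 1% DMSO; Incubation: 90 min reaction incubation at room temperature, dark; Detection: resorufin fluorescence at 613 nm.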
# Tb hexokinase: Trypanosoma brucei hexokinase 1 inhibitors, primary screen, biochemical, G6PDH-coupled NADH absorbance, MLSCN library | inhibition, % at 10 µM | actives 0.11% (n = 220,000) | recombinant TbHK1, G6PDH-coupled NADH A340 | hexokinase 1 [Trypanosoma brucei] | AID 1430, 2008;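 active = inhibition of 50% or more in the single-dose primary screen; inactive = inhibition below 50%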
# PERK inh: block of dimerizer-induced PERK translation repression, primary screen, PERK inhibitor project, CHO PERK-DD cells, SEAP luminescence, HTS; Eukaryotic translation initiation factor 2-alpha kinase 3 (Homo sapiens), Q9NZJ5; CHO PERK-DD fusion, SEAP luminescence translation reporter; inhibition, % at 5.6 µM; actives 0.17% (n = 220,000); AID 1416, 2008;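 active = inhibition above the mean inhibition of all tested compounds plus 3 SD, set separately per screening campaign, cut at about 2.9% in these data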;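 note: PERK kinase domain activated by AP20187 dimerizer at 100 nM; 0% = DMSO with dimerizer and 100% = rapamycin at 8.4 µM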
# Dynein confirm: dynein cargo transport inhibitors, GR-EGFP translocation, confirmation, imaging, high-content imaging, GR-EGFP cells | shares compounds with Dynein transport | 3617.4 GR-EGFP nuclear translocation imaging, dexamethasone-induced | calls only at 20 µM | actives 69% (n = 1,000) | AID 463116, 2010;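 active = inhibition of receptor movement into the nucleus at or above a set limit in both runs, with normal cell brightness and cell count; inconclusive = limit reached in only one run, brightness and count normal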;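 note: dexamethasone at 1 µM final in well for 30 min; nuclear minus cytoplasmic GR-EGFP mean intensity difference in channel 2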
# Starred values were filed as active, the others as inactive; i = inactive; ? = inconclusive; . = no result shown; + = active, no number.
SMILES,Dynein transport,Autophagy mod,HSV augment,HKDC1 inh,Tb hexokinase,PERK inh,Dynein confirm
O=C(CCC(=O)N(CC(=O)NC1CCCC1)c1ccccc1F)Nc1nccs1,.,.,.,-3.0,.,.,.
C/C(=N\NC1=NCCN1)c1ccc(N)c([N+](=O)[O-])c1,2.01,.,i,-4.2,-21.9,0.7,.
Cc1ccc(NN2C(=O)C=C(c3ccccc3)C2=O)cc1,-4.5*,i,i,2.2,-2.6,0.5,+
CC(NC(=O)CCNS(=O)(=O)c1cccc2nonc12)c1ccccc1 (configuration not stated),.,.,.,0.2,.,.,.
COC(=O)c1cc(=O)n(Cc2ccc(F)cc2)c(=Nc2ccccc2)s1,-4.64*,.,i,4.4,-10.2,0.6,+
COC(=O)c1cc(=O)n(Cc2cccs2)c(=Nc2ccccc2)s1,-4.43*,.,i,2.2,-11.1,0.2,+
O=C(COC(=O)c1ccc(Cl)nc1)Nc1ccc(N2CCCCC2)cc1,.,.,.,-6.6,.,.,.
CCN(Cc1ccc(OC)c(F)c1)C(=O)CCl,-4.32*,i,i,-3.1,1.3,0.5,?
CCOc1cc(NC(=O)c2ccccc2OC)c(OCC)cc1NC(=O)c1ccccc1,.,.,.,-4.2,.,.,.
O=C(CN1C(=O)NC2(CCCC2)C1=O)NNC(=O)c1ccc(Br)cc1,.,.,.,-4.2,.,.,.
COc1ccccc1NS(=O)(=O)c1cc([N+](=O)[O-])ccc1N/N=C/c1c[nH]c2ccccc12,-4.13,+,i,8.0,-9.4,-0.6,i
N#C/C(=C\c1cn(Cc2ccccc2)c2ccccc12)C(=O)NCc1ccco1,0.481,i,i,-3.1,28.9,-0.2,.
COc1ccc(NC(=O)CN(c2ccccc2F)S(=O)(=O)c2ccc(C)cc2)c(OC)c1,.,.,.,8.0,.,.,.
COC(=O)Cn1c2ccc(OC)cc2c2nc3ccccc3nc21,-0.251,i,i,4.7,-0.6,0.1,.
CC(=O)Nc1cccc(C(=O)/C=C/c2ccc(/C=C/C(=O)c3cccc(NC(C)=O)c3)cc2)c1,-2.07,i,i,.,-47.9,0.2,.
CS(=O)(=O)c1ccc(S(=O)CC(=O)Oc2ccc(Cl)cc2)c([N+](=O)[O-])c1 (configuration not stated),-6.52*,i,i,-3.0,-11.0,0.6,+
Cc1ccc(/C=C2\SC(=O)N(CCNC(=O)C3CSC4(C)CCC(=O)N34)C2=O)cc1 (configuration not stated),.,.,.,3.6,.,.,.
CC(=O)/C=C/n1c(=S)oc2ccccc21,-4.07*,+,i,9.9,15.2,0.7,+
CCC1CCc2sc(C(=O)NCC3CCCO3)cc2C1 (configuration not stated),.,.,.,-5.6,.,.,.
CCC1CC(=O)CCN1S(=O)(=O)c1ccc(C)cc1 (configuration not stated),.,.,.,-2.1,.,.,.
Cc1cc(O)ccc1N/C=C/c1onc(C)c1[N+](=O)[O-],0.232,i,i,1.1,-17.3,-0.2,.
O=[N+]([O-])/C=C/c1cn(Cc2ccc(F)cc2)c2ccccc12,-3.87*,i,i,24.8,-1.6,-0.1,+
NC(=O)CN1CCN(Cc2ccc3c(c2)OCO3)CC1,.,.,.,-0.2,.,.,.
ClC1=C(Cl)C(Cl)=C(Cl)C1=C/C=C/c1ccccc1,-4.08*,.,i,-0.6,-9.7,1.4,i
O=[N+]([O-])c1ccc(N/N=C/c2ccc[nH]2)cc1,-10.6,+,i,-4.2,-10.5,0.2,+
O=C1c2ccccc2NC(c2ccc(F)cc2)N1Cc1ccccc1 (configuration not stated),.,.,.,8.7,.,.,.
COC(=O)c1scc(C)c1NC(=O)/C=C/C(=O)O,-3.76*,.,i,3.3,14.9,0.3,i

# Screening data (PubChem)
